{"source": "ChEMBL document CHEMBL1938309", "about": "“Stereochemical diversity of AI-2 analogs modulates quorum sensing in Vibrio harveyi and Escherichia coli” (Bioorg Med Chem, 2012)", "key": {"[1]": {"system": "Vibrio harveyi", "assay": "Growth inhibition of Vibrio harveyi MM32 at 0.1 mM after 5 hrs", "format": "organism-based", "conditions": "in vivo, 100 µM"}, "[2]": {"target": "Autoinducer 2-binding periplasmic protein LuxP (Vibrio harveyi) (UniProt P54300)", "sequence (P54300 whole entry)": "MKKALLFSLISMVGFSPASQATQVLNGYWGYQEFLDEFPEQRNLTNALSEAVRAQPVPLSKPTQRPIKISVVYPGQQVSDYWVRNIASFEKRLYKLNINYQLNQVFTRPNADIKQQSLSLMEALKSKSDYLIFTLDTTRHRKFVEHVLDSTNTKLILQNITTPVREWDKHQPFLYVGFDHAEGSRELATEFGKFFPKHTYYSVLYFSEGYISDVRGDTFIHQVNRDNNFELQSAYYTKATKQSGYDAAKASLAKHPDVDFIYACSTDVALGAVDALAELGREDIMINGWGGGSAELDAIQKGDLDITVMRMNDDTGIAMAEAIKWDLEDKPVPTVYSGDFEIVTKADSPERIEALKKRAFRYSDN", "assay": "(§1) Binding affinity to Vibrio harveyi CFP/YFP-tagged LuxP receptor assessed as decrease in FRET ratio", "in_short": "(§2)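 Purified CFP-LuxP-YFP chimera, 12.5 µg ml⁻¹, in 25 mM sodium phosphate pH 8, 35 mM NaCl, 1 mM borate; serially diluted compounds (in 0.01 M H2SO4 water), 2.5 µl into 280 µl reaction. FRET ratio 527/485 nm; lower ratio indicates binding. EC50 from dose series; standard deviations shown.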"}, "[3]": {"target": "T1, Autoinducer 2-binding periplasmic protein LuxP (Vibrio harveyi, UniProt P54300)", "T1 sequence (P54300 whole entry)": "as above", "assay": "as §1", "in_short": "as §2"}, "[4]": {"system": "Escherichia coli", "assay": "Agonist activity at LsrB receptor in LsrF-, LsrG-, luxS-deficient Escherichia coli KX1446 assessed as induction of lsr gene expression at 150 uM after 4.5 to 5 hrs by LacZ reporter gene assay", "format": "functional", "in_short": "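E. coli KX1446 carrying lsr-lacZ fusion grown in LB; analog diluted from 2 mM stock in 0.01 M H2SO4, final 150 μM, no DPD added. Acid-water and AI-2 controls per series; triplicate independent cultures.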"}, "[5]": {"target": "T1, Autoinducer 2-binding periplasmic protein LuxP", "assay": "Agonist activity at Vibrio harveyi MM32 LuxP receptor assessed as induction of bioluminescence after 5 hrs 30 mins", "format": "functional", "in_short": "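MM32 reporter grown in AB medium; compounds serially diluted in 0.01 M H2SO4 water, without added DPD. Light counted as cpm after 5 h 30 min at 30 °C. EC50 from four-parameter sigmoidal fit by non-linear least squares; error bars are standard deviations.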"}, "[6]": {"target": "T1, Autoinducer 2-binding periplasmic protein LuxP", "assay": "Agonist activity at Vibrio harveyi LuxP receptor", "format": "functional"}, "[7]": {"assay": "Inhibition of […]-deficient Salmonella Typhimurium Met844 Quorum sensing system by lacZ reporter gene assay", "set-up": "species or system Salmonella enterica subsp. enterica serovar Typhimurium"}, "[8]": {"system": "Escherichia coli", "assay": "Agonist activity at LsrB receptor in LsrF-, LsrG-, luxS-deficient Escherichia coli KX1446 assessed as increase in receptor agonist DPD-induced lsr gene expression at 150 uM after 4.5 to 5 hrs by LacZ reporter gene assay", "format": "functional", "in_short": "(§3)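 E. coli lsr-lacZ reporter KX1446 in LB with overnight culture aliquot; analogs at final 15 or 150 μM added from 2 mM stocks in 0.01 M H2SO4, with 20 µM DPD present. Acid-water and AI-2 controls.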"}, "[9]": {"system": "Escherichia coli", "assay": "Agonist activity at LsrB receptor in LsrF-, LsrG-, luxS-deficient Escherichia coli KX1446 assessed as increase in receptor agonist DPD-induced lsr gene expression at 15 uM after 4.5 to 5 hrs by LacZ reporter gene assay", "format": "functional", "in_short": "as §3"}, "[10]": {"target": "T1, Autoinducer 2-binding periplasmic protein LuxP", "assay": "Antagonist activity at Vibrio harveyi MM32 LuxP receptor assessed as decrease in receptor agonist DPD-induced bioluminescence after 5 hrs 30 mins", "format": "functional", "in_short": "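V. harveyi MM32 in AB medium with 0.1 μM DPD plus serial dilutions of test compound (in 0.01 M H2SO4 water). Luminescence read as cpm after 5 h 30 min at 30 °C; IC50 by four-parameter sigmoidal non-linear least-squares fitting.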"}}, "note": "Active and inactive are the calls of the source. No cut-off for these calls is given here.", "data": [{"smiles": "CC(=O)C(=O)[C@H](O)[C@H](C)O", "values": [{"measurement": "growth inhibition (GI)", "setting": "[1]", "result": "Toxic"}, {"measurement": "Activity", "setting": "[2]", "result": "Dose-dependent effect"}, {"measurement": "EC50", "setting": "[3]", "result": 10, "unit": "µM"}, {"measurement": "Activity", "setting": "[4]", "result": "inactive"}, {"measurement": "EC50", "setting": "[5]", "result": 26.5, "unit": "µM"}]}, {"smiles": "O=C(C(=O)C(F)(F)F)[C@@H](O)CO", "values": [{"measurement": "EC50", "setting": "[6]", "result": 30, "unit": "µM"}]}, {"smiles": "CC(=O)C(=O)[C@@H](O)CO", "values": [{"measurement": "growth inhibition (GI)", "setting": "[1]", "result": "Toxic"}, {"measurement": "EC50", "setting": "[3]", "result": 0.032, "unit": "µM"}, {"measurement": "EC50", "setting": "[5]", "result": 0.076, "unit": "µM"}]}, {"smiles": "CCCCCC(=O)C(=O)[C@@H](O)CO", "values": [{"measurement": "IC50", "setting": "[7]", "result": 5, "unit": "µM"}]}, {"smiles": "CC(=O)C(=O)[C@@H](O)[C@@H](C)O", "note": "(single isomer, unassigned)", "values": [{"measurement": "growth inhibition (GI)", "setting": "[1]", "result": "Toxic"}, {"measurement": "Activity", "setting": "[2]", "result": "Dose-dependent effect"}, {"measurement": "EC50", "setting": "[3]", "result": 0.14, "unit": "µM"}, {"measurement": "Activity", "setting": "[4]", "result": "inactive"}, {"measurement": "EC50", "setting": "[5]", "result": 0.65, "unit": "µM"}]}, {"smiles": "CC(=O)C(=O)[C@H](O)[C@@H](C)O", "values": [{"measurement": "growth inhibition (GI)", "setting": "[1]", "result": "Toxic"}, {"measurement": "Activity", "setting": "[8]", "result": "inactive"}, {"measurement": "Activity", "setting": "[2]", "result": "Dose-dependent effect"}, {"measurement": "EC50", "setting": "[3]", "result": 11.6, "unit": "µM"}, {"measurement": "Activity", "setting": "[4]", "result": "inactive"}, {"measurement": "EC50", "setting": "[5]", "result": 19.5, "unit": "µM"}, {"measurement": "Activity", "setting": "[9]", "result": "inactive"}, {"measurement": "IC50", "setting": "[10]", "result": 160, "unit": "µM"}]}, {"smiles": "CC(=O)C(=O)[C@H](O)CO", "values": [{"measurement": "EC50", "setting": "[6]", "result": 30, "unit": "µM"}]}, {"smiles": "CC(=O)C(=O)[C@@H](O)[C@H](C)O", "values": [{"measurement": "growth inhibition (GI)", "setting": "[1]", "result": "Toxic"}, {"measurement": "Activity", "setting": "[8]", "result": "Active"}, {"measurement": "Activity", "setting": "[2]", "result": "Dose-dependent effect"}, {"measurement": "EC50", "setting": "[3]", "result": 1.87, "unit": "µM"}, {"measurement": "Activity", "setting": "[4]", "result": "inactive"}, {"measurement": "EC50", "setting": "[5]", "result": 6.21, "unit": "µM"}, {"measurement": "Activity", "setting": "[9]", "result": "Active"}, {"measurement": "IC50", "setting": "[10]", "result": 57.5, "unit": "µM"}]}]}
